From ChEMBL document CHEMBL1143378, “Inactivation of GABA transaminase by 3-chloro-1-(4-hydroxyphenyl)propan-1-one” (Bioorg Med Chem Lett, 2009)
Active and inactive are the calls of the source. The rule behind the calls is not given here.

Key:
Assay type in all cases: tissue-based
[1] = molecular target: T1, 4-aminobutyrate aminotransferase, mitochondrial (Rattus norvegicus, UniProt P50554); test: Inhibition of GABA transaminase in rat brain by Kitz-Wilson plot
Method in brief: (§1)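 GABA-T was isolated from rat brain. For time-dependent inactivation, log remaining activity was plotted against time at each inactivator concentration. Inverse slopes were then plotted against inverse inactivator concentration, and K_I and k_inact were taken from a Kitz–Wilson plot.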

[2] = molecular target: 4-aminobutyrate aminotransferase, mitochondrial (Rattus norvegicus) (UniProt P50554); test: (§2) Activity of GABA transaminase in rat brain
Chain of 4-aminobutyrate aminotransferase, mitochondrial (Rattus norvegicus) (P50554 28-500 limits assumed): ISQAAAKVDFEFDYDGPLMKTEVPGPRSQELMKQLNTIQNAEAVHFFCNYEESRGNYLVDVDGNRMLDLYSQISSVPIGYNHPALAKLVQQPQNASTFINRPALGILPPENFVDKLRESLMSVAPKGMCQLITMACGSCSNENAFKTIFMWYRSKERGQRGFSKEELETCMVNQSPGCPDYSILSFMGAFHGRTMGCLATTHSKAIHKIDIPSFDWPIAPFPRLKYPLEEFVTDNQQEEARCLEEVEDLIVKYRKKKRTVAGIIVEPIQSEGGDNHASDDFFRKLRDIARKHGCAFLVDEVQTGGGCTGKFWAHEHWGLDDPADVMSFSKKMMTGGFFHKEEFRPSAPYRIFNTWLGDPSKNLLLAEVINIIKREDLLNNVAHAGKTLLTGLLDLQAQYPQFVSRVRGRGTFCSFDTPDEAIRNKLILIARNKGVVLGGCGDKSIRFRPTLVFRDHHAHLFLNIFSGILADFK

[3] = molecular target: T1, 4-aminobutyrate aminotransferase, mitochondrial; test: as §2
[4] = molecular target: 4-aminobutyrate aminotransferase, mitochondrial (Rattus norvegicus) (UniProt P50554); test: Ratio of Kinact to KI for GABA transaminase in rat brain; method in brief: as §1
[5] = molecular target: 4-aminobutyrate aminotransferase, mitochondrial (Rattus norvegicus) (UniProt P50554); test: Inhibition of GABA transaminase in rat brain at 45 uM after 40 mins in presence of alpha-ketoglutarate
Method in brief: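 Rat brain GABA-T was incubated with GABA, inhibitor (45 μM) and varying α-ketoglutarate concentrations together for 40 min before enzyme activity was measured.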

[6] = molecular target: 4-aminobutyrate aminotransferase, mitochondrial (Rattus norvegicus) (UniProt P50554); test: Inhibition of GABA transaminase in rat brain at 60 uM after 30 mins by gel filtration
Method in brief: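 Rat brain GABA-T was incubated with 60 μM inhibitor at 25 °C for 30 min and an aliquot was assayed. The remaining mixture was passed through Sephadex G50 to remove small molecules and assayed again. An identical sample without inactivator served as control. Values are mean ± SEM, n = 6.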

[7] = molecular target: 4-aminobutyrate aminotransferase, mitochondrial (Rattus norvegicus) (UniProt P50554); test: Inhibition of GABA transaminase in rat brain at 30 uM for 40 mins in presence of 30 mM alpha-ketoglutarate
Method in brief: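 Rat brain GABA-T was preincubated with inhibitor (30 μM) for 40 min. Increasing concentrations of α-ketoglutarate, up to 30 mM, were then added and residual activity was measured. A no-inactivator control was run. Values are mean ± SEM, n = 6.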

T1 sequence (P50554 whole entry): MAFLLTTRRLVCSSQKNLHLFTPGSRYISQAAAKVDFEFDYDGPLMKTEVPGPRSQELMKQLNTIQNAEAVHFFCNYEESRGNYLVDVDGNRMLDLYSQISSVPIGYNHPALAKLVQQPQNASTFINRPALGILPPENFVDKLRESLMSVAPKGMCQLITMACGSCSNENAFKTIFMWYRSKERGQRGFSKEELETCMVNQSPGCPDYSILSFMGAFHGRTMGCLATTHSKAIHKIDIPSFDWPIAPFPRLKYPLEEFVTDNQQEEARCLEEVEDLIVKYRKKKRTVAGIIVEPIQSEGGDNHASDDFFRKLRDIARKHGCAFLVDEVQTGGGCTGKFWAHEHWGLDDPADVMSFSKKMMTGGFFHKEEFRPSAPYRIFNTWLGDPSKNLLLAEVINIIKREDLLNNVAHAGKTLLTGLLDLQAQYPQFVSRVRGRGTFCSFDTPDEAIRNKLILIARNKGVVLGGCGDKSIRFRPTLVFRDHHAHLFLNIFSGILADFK

SMILES	IC50 [1] [µM]	Kinact [2] [min⁻¹]	Ki [3] [µM]	Ratio [4]	Activity [5]	Activity [6]	Activity [7]
O=C(CCCl)c1ccc(O)cc1	3.99	0.0457	24.3	1.88	inactive	Active	Active
O=Cc1ccc(O)cc1 [4-HYDROXYBENZALDEHYDE]	16.5	–	–	–	–	–	–
